Assay results: ChEMBL document CHEMBL4270646, “Novel antimalarial chloroquine- and primaquine-quinoxaline 1,4-di-N-oxide hybrids: Design, synthesis, Plasmodium life cycle stage profile, and preliminary toxicity studies” (Eur J Med Chem, 2018)
The source made the active and inactive calls. The calls are words filed in the database; no cut-off is given here.

Experiments:
[1] = Cytotoxicity against human HepG2 cells assessed as reduction in cell viability after 48 hrs by MTT assay; assay type: cell-based
Procedure, shortened: (§1)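 Cells seeded at 2 × 10^5 per well and allowed 24 h at 37°C, 5% CO2 to form a monolayer. Dilutions added in triplicate and incubated 48 h. MTT (2 mg/mL) then added for 4 h, followed by DMSO for 20 min at room temperature. Absorbance read at 550 nm; DMSO diluent and untreated cells served as negative controls. CC50 derived from the curve.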

Plasmodium yoelii [2] = experiment: Antiplasmodial activity against Plasmodium yoelii 17XNL sporozoites infected in BALB/c mouse assessed as parasite reduction at 100 mg/kg, po measured at day 1 to day 4 by […]; assay type: functional, organism-based
Procedure, shortened: (§2)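 BALB/c mice (6-8 weeks, 20-23 g), n=4 per hybrid group and n=5 per control. Dosed orally at 100 mg/kg (100 µL) on days -1, 0, +1 and +2. Vehicle was DMSO 100%; primaquine diphosphate given at 30 mg/kg daily. On day 0, 5 x 10^3 cryopreserved P. yoelii 17XNL sporozoites injected i.v. Parasitaemia read by Giemsa smear and SYBR Green flow cytometry. Groups compared by Kruskal-Wallis test.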

Plasmodium falciparum [3] = experiment: Antiplasmodial activity against chloroquine-sensitive Plasmodium falciparum 3D7 infected in human red blood cells assessed as reduction in parasite growth after 48 hrs by Hoechst 33342 staining based flow cytometric analysis; assay type: functional, organism-based; conditions: 3D7, 48 h
Procedure, shortened: (§3)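 Ring-stage cultures (>80% rings) at 1% parasitaemia in A+ human erythrocytes, 2% haematocrit. Medium RPMI 1640 with 10% A+ serum, 37°C, 5% CO2/5% O2. Compounds in DMSO at 1.56–100 µg/mL final, DMSO ≤1%. After 48 h, cells stained with Hoechst 33342 and 1×10^4 counted by flow cytometry. IC50 from logistic dose-response regression; three independent experiments in triplicate.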

Plasmodium falciparum [4] = experiment: Antiplasmodial activity against the multidrug-resistant Plasmodium falciparum […] infected in human red blood cells assessed as reduction in parasite growth after 48 hrs by Hoechst 33342 staining based flow cytometric analysis; assay type: functional, organism-based; procedure, shortened: as §3
[5] = Selectivity index, ratio of CC50 for human HepG2 cells to IC50 for multidrug-resistant Plasmodium falciparum […]; assay type: toxicity; conditions: read-out: Ratio CC50/IC50
Procedure, shortened: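 Selectivity index = HepG2 CC50 / FCR-3 IC50. CC50 from MTT assay after 48 h exposure, A550. IC50 from 48 h Hoechst 33342 flow-cytometry assay.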

Plasmodium yoelii [6] = experiment: Antiplasmodial activity against GFP-harboring Plasmodium yoelii sporozoites infected in human HepG2 cells expressing CD81 assessed as reduction in parasite growth treated every 24 hrs by DAPI staining-based fluorescence microscopic analysis; assay type: functional, organism-based; conditions: HepG2, 24 h
Procedure, shortened: (§4)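 Collagen-coated wells seeded with HepG2 (P. berghei), HepG2-CD81 (P. yoelii) or primary human hepatocytes (P. falciparum). Sporozoites added: 5×10^3 to 1×10^4 per well to the cell lines, 2.5×10^4 per well to hepatocytes. Compounds given at infection: top 10 µg/mL plus seven serial dilutions, renewed at 3 h and then every 24 h. Cultures grown 40 h (cell lines) or 8 days (hepatocytes) at 37°C. Methanol-fixed, HSP70 immunolabelled, DAPI counterstained. IC50 from logistic regression; triplicate.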

Plasmodium berghei [7] = experiment: Antiplasmodial activity against GFP-harboring Plasmodium berghei sporozoites infected in human HepG2 cells assessed as reduction in parasite growth treated every 24 hrs by DAPI staining-based fluorescence microscopic analysis; assay type: functional, organism-based; conditions: HepG2, 24 h; procedure, shortened: as §4
[8] = Cytotoxicity against human HepG2 cells expressing CD81 assessed as reduction in cell viability after 48 hrs by MTT assay; assay type: cell-based; procedure, shortened: as §1
[9] = Selectivity index, ratio of CC50 for human HepG2 cells expressing CD81 to IC50 for GFP-expressing Plasmodium yoelii sporozoites; assay type: toxicity; conditions: read-out: Ratio CC50/IC50
Procedure, shortened: (§5)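 Selectivity index = CC50 (matching cell) / IC50 (matching parasite). Cell–parasite pairs: HepG2-CD81 with P. yoelii, HepG2 with P. berghei, human hepatocytes with P. falciparum.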

[10] = Selectivity index, ratio of CC50 for human HepG2 cells to IC50 for GFP-expressing Plasmodium berghei sporozoites; assay type: toxicity; conditions: read-out: Ratio CC50/IC50; procedure, shortened: as §5
[11] = Selectivity index, ratio of CC50 for human primary hepatocytes to IC50 for GFP-expressing Plasmodium falciparum sporozoites; assay type: toxicity; conditions: read-out: Ratio CC50/IC50; procedure, shortened: as §5
Plasmodium yoelii [12] = experiment: Antiplasmodial activity against Plasmodium yoelii 17XNL sporozoites infected in BALB/c mouse assessed as decrease in parasitaemia in blood at 100 mg/kg, po measured at day 4 by […] relative to control; assay type: functional; design: scale not given: the % may be the effect or the level left; procedure, shortened: as §2
Plasmodium yoelii [13] = experiment: Antiplasmodial activity against Plasmodium yoelii 17XNL sporozoites infected in BALB/c mouse assessed as pre-patent time period of parasitaemia at 100 mg/kg, po measured at day 4 by […]; assay type: functional; procedure, shortened: as §2
Mus musculus [14] = experiment: Acute toxicity in BALB/c mouse assessed as necrosis of liver at 500 mg/kg, po administered as single dose measured at day 14 by haematoxylin and eosin staining based microscopic analysis; assay type: organism-based; conditions: in vivo
Procedure, shortened: (§6)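 Female BALB/c mice, groups of three, single oral dose; vehicle DMSO 100% for controls. Mice euthanised with CO2 on day 14, or earlier if suffering. Gross necropsy performed. Spleen, liver and kidney fixed in formaldehyde 37%, stained with haematoxylin and eosin and examined by light microscopy.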

Mus musculus [15] = experiment: Acute toxicity in BALB/c mouse assessed as necrosis of kidney at 500 mg/kg, po administered as single dose measured at day 14 by haematoxylin and eosin staining based microscopic analysis; assay type: organism-based; conditions: in vivo; procedure, shortened: as §6
Mus musculus [16] = experiment: Acute toxicity in BALB/c mouse assessed as ulcerated congestion in stomach at 500 mg/kg, po administered as single dose measured at day 14 by […]; assay type: organism-based; conditions: in vivo; procedure, shortened: as §6
[17] = Cytotoxicity against human primary hepatocytes assessed as reduction in cell viability after 48 hrs by MTT assay; assay type: cell-based, Hepatocyte; procedure, shortened: as §1
Plasmodium yoelii [18] = experiment: Antiplasmodial activity against Plasmodium yoelii 17XNL sporozoites infected in BALB/c mouse assessed as parasite burden at 100 mg/kg, po measured at day 4 by […] (reference value: 0.06%); assay type: functional; procedure, shortened: as §2
Plasmodium yoelii [19] = experiment: Antiplasmodial activity against GFP-harboring Plasmodium yoelii sporozoites infected in human HepG2 cells expressing CD81 assessed as reduction in parasite growth at 10 ug/ml treated every 24 hrs by DAPI staining-based fluorescence microscopic analysis; assay type: functional, organism-based; procedure, shortened: as §4
Plasmodium falciparum [20] = experiment: Antiplasmodial activity against GFP-harboring Plasmodium falciparum sporozoites infected in human primary hepatocytes assessed as reduction in parasite growth at 10 ug/ml treated every 24 hrs by DAPI staining-based fluorescence microscopic analysis; assay type: functional, organism-based; procedure, shortened: as §4
Plasmodium falciparum [21] = experiment: Antiplasmodial activity against GFP-harboring Plasmodium falciparum sporozoites infected in human primary hepatocytes assessed as reduction in parasite growth treated every 24 hrs by DAPI staining-based fluorescence microscopic analysis; assay type: functional, organism-based; procedure, shortened: as §4
Plasmodium berghei [22] = experiment: Antiplasmodial activity against GFP-harboring Plasmodium berghei sporozoites infected in human HepG2 cells assessed as reduction in parasite growth at 10 ug/ml treated every 24 hrs by DAPI staining-based fluorescence microscopic analysis; assay type: functional, organism-based; procedure, shortened: as §4
Plasmodium berghei [23] = experiment: Potency index, ratio of primaquine IC50 to compound IC50 for GFP-expressing Plasmodium berghei sporozoites infected in human HepG2 cells; assay type: functional
Plasmodium berghei [24] = experiment: Antiplasmodial activity against GFP-expressing gametocytes of Plasmodium berghei sporozoites in Anopheles stephensi mosquitoes feeded on blood from infected Swiss mouse assessed as reduction in number of oocysts in mosquito midgut at 100 mg/kg, ip pretreated for 1.5 hrs followed by blood feeding of mosquito and measured at 8 days post mosquitoes infection by fluorescence microscopic method relative to control; assay type: functional; design: scale not given: the % may be the effect or the level left
Procedure, shortened: (§7)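 Swiss mice (female, 6 weeks) infected i.p. with PbGFP-infected red cells (200 µL, 3000 parasites/µL). Gametocytes monitored 4 days by Giemsa smear and exflagellation. Hybrid given i.p. at 100 mg/kg in DMSO 1.5 h before A. stephensi fed 1 h on mice with 1% gametocytes. Controls were untreated and DMSO-treated mice. Thirty mosquitoes per group dissected after 8 days. Midgut oocysts counted by fluorescence microscopy against control mosquitoes taken as 100%.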

Plasmodium berghei [25] = experiment: Antiplasmodial activity against GFP-expressing gametocytes of Plasmodium berghei sporozoites in Anopheles stephensi mosquitoes feeded on blood from infected Swiss mouse assessed as reduction in mosquito infection at 100 mg/kg, ip pretreated for 1.5 hrs followed by blood feeding of mosquito and measured at 8 days post mosquitoes infection by fluorescence microscopic method relative to control; assay type: functional; design: scale not given: the % may be the effect or the level left; procedure, shortened: as §7

Row | SMILES | CC50 at 48 h [1] [µM] | IC50 (Plasmodium falciparum [3]) [µM] | IC50 (Plasmodium falciparum [4]) [µM] | selectivity ratio [5] | IC50 (Plasmodium yoelii [6]) [µM] | IC50 (Plasmodium berghei [7]) [µM] | CC50 at 48 h [8] [µM] | selectivity ratio [9] | selectivity ratio [10] | selectivity ratio [11] | CC50 at 48 h [17] [µM] | Activity (Plasmodium yoelii [18]) [%] | IC50 (Plasmodium falciparum [21]) [µM] | other results
1 | CCN(CC)CCCC(C)Nc1ccnc2cc(Cl)ccc12 (centres undefined) [CHLOROQUINE] | 137 |  |  |  |  |  |  |  |  |  |  |  |  | 
2 | COc1cc(NC(C)CCCN)c2ncccc2c1 (centres undefined) [PRIMAQUINE] | 120 | 9.86 | 1.1 | 109 | 2.13 | 3.65 | 69.8 | 32.8 | 33 | 136 |  |  |  | Activity (Plasmodium yoelii [2]): inactive; Activity (Plasmodium yoelii [12]): 100%; Time (Plasmodium yoelii [13]): 24 h; Activity (Mus musculus [14]): Non-Toxic; Activity (Mus musculus [15]): Non-Toxic; Activity (Mus musculus [16]): Toxic
3 | COc1cc(NC(C)CCCNC(=O)c2c(C)[n+]([O-])c3ccc(OC)cc3[n+]2[O-])c2ncccc2c1 (centres undefined) | > 204 | 27 | 30.7 | > 6.63 |  | 14.1 | > 204 |  | > 14.5 |  | > 204 | 0.02 |  | inhibition (Plasmodium yoelii [19]): inactive; inhibition (Plasmodium falciparum [20]): inactive
4 | Cc1ccc2c(c1)[n+]([O-])c(C(=O)NCCNc1ccnc3cc(Cl)ccc13)c(C)[n+]2[O-] | 31.4 | 0.57 | 2.24 | 14 |  |  |  |  |  |  |  |  |  | 
5 | COc1cc(NC(C)CCCNC(=O)c2c(C)[n+]([O-])c3ccc(C)cc3[n+]2[O-])c2ncccc2c1 (centres undefined) | 110 | 44.9 | 50.6 | 2.17 | 14 | 6.34 | > 207 | 14.7 | 17.3 | 28.6 | > 207 | 0.03 | 7.21 | 
6 | Cc1c(C(=O)NCCNc2ccnc3cc(Cl)ccc23)[n+]([O-])c2ccccc2[n+]1[O-] | 58.2 | 0.78 | 1.9 | 30.6 |  |  |  |  |  |  |  |  |  | 
7 | Cc1cc2c(cc1C)[n+]([O-])c(C(=O)NCCNc1ccnc3cc(Cl)ccc13)c(C)[n+]2[O-] | 64.5 | 0.68 | 0.9 | 71.7 |  |  |  |  |  |  |  |  |  | inhibition (Plasmodium yoelii [19]): inactive; inhibition (Plasmodium berghei [22]): inactive; inhibition (Plasmodium falciparum [20]): inactive
8 | COc1cc(NC(C)CCCNC(=O)c2c(C)[n+]([O-])c3ccc(Cl)cc3[n+]2[O-])c2ncccc2c1 (centres undefined) | 155 | 62.6 | 36.1 | 3.34 | 5.71 | 1.14 | > 198 | 34.7 | 136 | 54.5 | > 198 | 0.01 | 3.64 | Ratio IC50 (Plasmodium berghei [23]): 3.2; Activity (Plasmodium berghei [24]): 77%; Activity (Plasmodium berghei [25]): 23%
9 | COc1cc(NC(C)CCCNC(=O)c2c(C)[n+]([O-])c3cc(C)c(C)cc3[n+]2[O-])c2ncccc2c1 (centres undefined) | > 202 | 30.8 | 52.9 | > 3.82 |  | 11.3 | > 202 |  | > 17.8 | 20.2 | > 202 | 0.06 | 8.11 | 
10 | COc1ccc2c(c1)[n+]([O-])c(C(=O)NCCNc1ccnc3cc(Cl)ccc13)c(C)[n+]2[O-] | 92.7 | 2.11 | 2.07 | 44.8 |  |  |  |  |  |  |  |  |  | 
11 | Cc1c(C(=O)NCCNc2ccnc3cc(Cl)ccc23)[n+]([O-])c2cc(Cl)ccc2[n+]1[O-] | 21.8 | 0.52 | 0.4 | 54.6 | 14.6 | 10.1 | 69.9 | 4.78 | 2.15 | 9.56 | 61.1 |  | 6.39 | 
